Experiment [1] deals with T1, Nitric oxide synthase, inducible (Mus musculus) (UniProt P29477).
T1 sequence (whole entry): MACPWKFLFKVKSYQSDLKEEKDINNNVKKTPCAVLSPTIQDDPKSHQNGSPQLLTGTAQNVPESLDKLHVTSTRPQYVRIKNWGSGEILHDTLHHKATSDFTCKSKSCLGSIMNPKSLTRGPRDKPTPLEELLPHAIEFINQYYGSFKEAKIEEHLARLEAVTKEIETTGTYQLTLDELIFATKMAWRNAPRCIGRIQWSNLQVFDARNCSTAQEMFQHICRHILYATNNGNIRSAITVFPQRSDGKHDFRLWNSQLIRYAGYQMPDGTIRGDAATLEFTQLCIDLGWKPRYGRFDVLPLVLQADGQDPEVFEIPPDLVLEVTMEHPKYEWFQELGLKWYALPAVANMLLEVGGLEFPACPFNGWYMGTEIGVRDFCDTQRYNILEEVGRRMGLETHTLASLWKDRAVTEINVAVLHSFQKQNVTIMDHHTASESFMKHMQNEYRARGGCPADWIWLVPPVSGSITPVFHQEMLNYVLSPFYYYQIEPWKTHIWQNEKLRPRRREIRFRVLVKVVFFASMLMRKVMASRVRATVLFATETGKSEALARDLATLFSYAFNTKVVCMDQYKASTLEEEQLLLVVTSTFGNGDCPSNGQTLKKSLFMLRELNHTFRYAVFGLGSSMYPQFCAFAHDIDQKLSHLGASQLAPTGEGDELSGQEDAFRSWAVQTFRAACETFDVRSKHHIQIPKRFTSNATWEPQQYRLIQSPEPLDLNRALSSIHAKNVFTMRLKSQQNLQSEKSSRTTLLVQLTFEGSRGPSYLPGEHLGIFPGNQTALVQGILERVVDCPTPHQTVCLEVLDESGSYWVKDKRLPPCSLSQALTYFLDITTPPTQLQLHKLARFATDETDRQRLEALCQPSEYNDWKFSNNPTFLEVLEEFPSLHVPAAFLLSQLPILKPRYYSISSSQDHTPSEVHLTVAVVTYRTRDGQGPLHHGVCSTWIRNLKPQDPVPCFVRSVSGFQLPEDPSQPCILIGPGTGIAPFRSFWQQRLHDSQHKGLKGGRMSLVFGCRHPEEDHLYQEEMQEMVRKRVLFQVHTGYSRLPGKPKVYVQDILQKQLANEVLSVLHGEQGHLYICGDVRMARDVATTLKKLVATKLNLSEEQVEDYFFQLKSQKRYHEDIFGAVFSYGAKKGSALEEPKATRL
The experiment can be described thus: Percent inhibition of Nitrite accumulation at a concentration of 10 uM was determined in RAW 264.7 cells. Type of experiment: functional, cell-based. The procedure, abridged: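 Nitrite accumulation measured in RAW 264.7 cells at 2 × 10⁶/mL stimulated with E. coli LPS, with compound at 10 µM or vehicle, 37 °C, 20 h. Nitrite read fluorometrically against a sodium nitrite standard curve. Reported as mean±SEM % inhibition (n=6). One-way ANOVA followed by Dunnett's test.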

The target of experiment [2] is T2, Nitric oxide synthase, inducible (Mus musculus, UniProt P29477).
T2 sequence (P29477 whole entry): T1 sequence (whole entry)
The experiment can be described thus: Inhibitory concentration required to produce 50% inhibition of the response was determined; range-0.150.47 uM. Type of experiment: functional. The procedure, abridged:
(§1)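 Murine RAW 264.7 macrophages (DMEM, 10% FBS, 2 mM L-glutamine, penicillin/streptomycin) at 2 × 10⁶/mL co-incubated with E. coli LPS and test compound or vehicle, 37 °C, 20 h. Nitrite in the medium measured fluorometrically against a sodium nitrite standard curve. IC50 calculated from at least four significant concentrations and reported with 95% confidence limits. MTT reduction used to check cytotoxicity.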

For experiment [3], the target named is T2, Nitric oxide synthase, inducible. The experiment can be described thus: Inhibitory concentration required to produce 50% inhibition of the response was determined; range-0.541.16 uM. Type of experiment: functional. The method, boiled down:
as §1

The target is the same in experiment [4]. The experiment is described as follows: Inhibitory concentration required to produce 50% inhibition of the response was determined; range-0.461.81 uM. Type of experiment: functional. The method, boiled down:
as §1

For experiment [5] the target is unchanged. The experiment can be described thus: Inhibitory concentration required to produce 50% inhibition of the response was determined; range-0.811.70 uM. Type of experiment: functional. The procedure, abridged:
as §1

The target is the same in experiment [6]. The experiment is described as follows: Inhibitory concentration required to produce 50% inhibition of the response was determined. Type of experiment: functional. The method, boiled down: as §1
Experiment [7] has the same target. The experiment can be described thus: Inhibitory concentration required to produce 50% inhibition of the response was determined; range-0.431.12 uM. Type of experiment: functional. The method, boiled down:
as §1

Experiment [8] shares this target. The experiment is described as follows: Inhibitory concentration required to produce 50% inhibition of the response was determined; range-0.431.85 uM. Type of experiment: functional. The procedure, abridged:
as §1

In the case of `COc1cc(OC)c(OC)cc1/C=C/C(=O)c1cccc(C(F)(F)F)c1`, the inhibition (commonly the share of the control response that was lost under treatment) in experiment [1] was determined as 26.7%.
Take `COc1cc(OC)c(OC)cc1/C=C/C(=O)c1ccccc1C(F)(F)F`: in experiment [2], the IC50 (commonly the concentration that gives 50% inhibition) is 280 nM. In experiment [1], this compound displayed an inhibition of 73.7%.
Compound `COc1cc(OC)c(/C=C/C(=O)c2ccc(C(F)(F)F)cc2)c(OC)c1` had an inhibition in experiment [1] of 43.6%.
For the compound `COc1cc(OC)c(/C=C/C(=O)c2cccc(C(F)(F)F)c2)c(OC)c1`, the IC50 in experiment [3] is 1840 nM. Also, the inhibition in experiment [1] is 75%.
`COc1cc(OC)c(/C=C/C(=O)c2ccc(F)cc2)c(OC)c1` registered an inhibition in experiment [1] of 63.9%.
On to `COc1cc(/C=C/C(=O)c2ccc(C(F)(F)F)cc2)cc(OC)c1OC`, for which the inhibition in experiment [1] was 55.8%.
Regarding `COc1ccc(/C=C/C(=O)c2ccccc2C(F)(F)F)c(OC)c1`, the IC50 in experiment [4] is 840 nM. Besides, the inhibition in experiment [1] was found to be 77.5%.
Compound `COc1ccc(/C=C/C(=O)c2ccc(C(F)(F)F)cc2)c(OC)c1` registered an inhibition in experiment [1] of 46.8%.
In experiment [5], `COc1cc(OC)c(/C=C/C(=O)c2ccccc2C(F)(F)F)c(OC)c1` displayed an IC50 of 1020 nM. In addition, the inhibition in experiment [1] was found to be 76.3%.
`COc1ccc(OC)c(/C=C/C(=O)c2ccc(C(F)(F)F)cc2)c1` yielded an inhibition in experiment [1] of 60.1%.
For `COc1cc(OC)c(OC)cc1/C=C/C(=O)c1ccc(C(F)(F)F)cc1`, the inhibition in experiment [1] was 49.3%.
For the compound `COc1cc(/C=C/C(=O)c2ccc(F)cc2)cc(OC)c1OC`, the inhibition in experiment [1] was 94.1%. This compound registered an IC50 in experiment [6] of 30 nM.
The compound `COc1ccc(/C=C/C(=O)c2ccc(F)cc2)c(OC)c1` yielded an inhibition in experiment [1] of 55.7%.
`COc1cc(OC)c(OC)cc1/C=C/C(=O)c1ccc(F)cc1F` displayed an IC50 in experiment [7] of 640 nM. The compound also registered an inhibition in experiment [1] of 81.7%.
In turn, `COc1cc(OC)c(/C=C/C(=O)c2ccc(F)cc2F)c(OC)c1` showed an inhibition in experiment [1] of 59%.
Still for that read-out and setting: under `COc1ccc(/C=C/C(=O)c2ccc(F)cc2F)cc1OC` stands 52.4%.
`COc1ccc(OC)c(/C=C/C(=O)c2ccccc2C(F)(F)F)c1`: half-maximal inhibition in experiment [8] (IC50) required 910 nM. Further, the inhibition in experiment [1] turned out to be 99%.

The values above are taken from ChEMBL document CHEMBL1135187, “The synthesis and effect of fluorinated chalcone derivatives on nitric oxide production” (Bioorg Med Chem Lett, 2002).
